Test results: ChEMBL document CHEMBL4052614, “Novel 3',5'-diprenylated chalcones inhibited the proliferation of cancer cells in vitro by inducing cell apoptosis and arresting cell cycle phase” (Eur J Med Chem, 2017)
Activity calls are given as the source filed them. No cut-off for these calls is given here.

How the values were obtained:
[1] = test system: MDA-MB-231; experiment: Induction of apoptosis in human MDA-MB-231 cells assessed as early apoptotic cells at 5 umol/L after 48 hrs by annexin V-FITC/propidium iodide staining based flow cytometry (reference value: 3%); format: functional
[2] = test system: PC-3; experiment: Induction of apoptosis in human PC3 cells assessed as viable cells at 5 umol/L after 48 hrs by annexin V-FITC/propidium iodide staining based flow cytometry (reference value: 86.7%); format: functional; conditions: PC-3, 48 h, read-out: Activity
[3] = test system: MDA-MB-231; experiment: Induction of apoptosis in human MDA-MB-231 cells assessed as necrotic cells at 5 umol/L after 48 hrs by annexin V-FITC/propidium iodide staining based flow cytometry (reference value: 3.4%); format: functional
[4] = test system: PC-3; experiment: Potency index, ratio of compound effect to (E)-2-Hydroxy-4,4-dimethoxy-3,5-diprenylchalcone effect for growth inhibition of human PC3 cells; format: functional
[5] = test system: MDA-MB-231; experiment: Cell cycle arrest in human MDA-MB-231 cells assessed as decrease in S phase accumulation at 5 umol/L after 48 hrs by propidium iodide staining based flow cytometric method; format: functional
Outline: (§1)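 Cells grown in DMEM with 10% FBS and penicillin/streptomycin at 37 °C, 5% CO2, and passaged at least 3 times after thawing. Treated 48 h at 5 µmol/L, DMSO-treated controls. Harvested by trypsin, PBS-washed, fixed in ice-cold ethanol, blocked 1 h at 4 °C in 5% BSA/PBS, RNase 1 µg/mL 30 min at 37 °C, PI 20 µg/mL final. Phase percentages read from PI histograms. Mean ± SD, three independent experiments.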

[6] = test system: MDA-MB-231; experiment: Cytotoxicity against human MDA-MB-231 cells after 48 hrs by MTT assay; format: functional, cell-based
Outline: (§2)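 Cells kept in DMEM/10% FBS at 37 °C, 5% CO2, seeded at 4×10^3–8×10^3 cells/well and left 24 h to adhere. Exposed 48 h to a range of concentrations. MTT (5 mg/mL solution) added for 4 h at 37 °C, formazan dissolved in DMSO, absorbance read at 490 nm. IC50 derived from concentration–inhibition relation. Doxorubicin as positive control.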

[7] = test system: K562; experiment: Induction of morphological changes in human K562 cells assessed as increase in formation of apoptotic bodies at 5 umol/L after 48 hrs by inverted microscopic method; format: functional, cell-based
Outline: (§3)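 Cells cultured in DMEM/10% FBS at 37 °C, 5% CO2. Exposed 48 h to 5 µmol/L compound alongside DMSO controls. Morphology (cell number, rounding, spacing, apoptotic bodies, spindle shape) observed under an inverted microscope with CCD camera.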

[8] = test system: PC-3; experiment: Induction of morphological changes in human PC3 cells assessed as increase in cell rounding at 5 umol/L after 48 hrs by inverted microscopic method; format: functional, cell-based
Outline: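 PC3 cells were kept in DMEM with 10% FBS, penicillin and streptomycin at 37 °C under 5% CO2, and were passaged at least 3 times after thawing. Cells were seeded at 4 × 10^3 to 8 × 10^3 cells/well and left to adhere for 24 h. They were then exposed to 5 µmol/L compound for 48 h. Morphology was viewed by inverted microscope against DMSO-treated controls.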

[9] = test system: MDA-MB-231; experiment: Induction of morphological changes in human MDA-MB-231 cells assessed as increase in cell rounding at 5 umol/L after 48 hrs by inverted microscopic method; format: functional, cell-based; outline: as §3
[10] = test system: K562; experiment: Cytotoxicity against human K562 cells after 48 hrs by MTT assay; format: functional, cell-based; outline: as §2
[11] = test system: HEL; experiment: Induction of morphological changes in HEL cells assessed as reduction in cell number at 5 umol/L after 48 hrs by inverted fluorescence microscopic analysis; format: functional, cell-based; conditions: Homo sapiens; outline: as §3
[12] = test system: K562; experiment: Cell cycle arrest in human K562 cells assessed as decrease in G1 phase accumulation at 5 umol/L after 48 hrs by propidium iodide staining based flow cytometry; format: functional; outline: as §1
[13] = test system: K562; experiment: Potency index, ratio of compound effect to (E)-2-Hydroxy-4,4-dimethoxy-3,5-diprenylchalcone effect for growth inhibition of human K562 cells; format: functional
[14] = test system: HEL; experiment: Growth inhibition of HEL cells at 5 umol/L after 48 hrs by MTT assay relative to control; format: functional; conditions: Homo sapiens, read-out: GI
Outline: (§4)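 Cells kept in DMEM/10% FBS at 37 °C, 5% CO2, seeded at 4×10^3–8×10^3 cells/well, 24 h attachment, then 48 h with compound at 5 µmol/L. MTT (5 mg/mL solution) added for 4 h at 37 °C, formazan taken up in DMSO, A490 read. Percent inhibition as mean ± SD of three independent experiments. Doxorubicin as positive control.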

[15] = test system: MDA-MB-231; experiment: Growth inhibition of human MDA-MB-231 cells at 5 umol/L after 48 hrs by MTT assay relative to control; format: functional; conditions: MDA-MB-231, 48 h, read-out: GI; outline: as §4
[16] = test system: PC-3; experiment: Cytotoxicity against human PC3 cells after 48 hrs by MTT assay; format: functional, cell-based; outline: as §2
[17] = test system: K562; experiment: Cell cycle arrest in human K562 cells assessed as decrease in G2 phase accumulation at 5 umol/L after 48 hrs by propidium iodide staining based flow cytometry; format: functional; outline: as §1
[18] = test system: MDA-MB-231; experiment: Induction of apoptosis in human MDA-MB-231 cells assessed as viable cells at 5 umol/L after 48 hrs by annexin V-FITC/propidium iodide staining based flow cytometry (reference value: 91.3%); format: functional; conditions: MDA-MB-231, 48 h, read-out: Activity
[19] = test system: HEL; experiment: Induction of morphological changes in HEL cells assessed as formation of apoptotic bodies at 5 umol/L after 48 hrs by inverted fluorescence microscopic analysis; format: functional, cell-based; conditions: Homo sapiens; outline: as §3
[20] = test system: K562; experiment: Induction of apoptosis in human K562 cells assessed as late apoptotic cells at 5 umol/L after 48 hrs by annexin V-FITC/propidium iodide staining based flow cytometry (reference value: 2.3%); format: functional
[21] = test system: HEL; experiment: Cell cycle arrest in HEL cells assessed as decrease in S phase accumulation at 5 umol/L after 48 hrs by propidium iodide staining based flow cytometry; format: functional; conditions: Homo sapiens; outline: as §1
[22] = test system: HEL; experiment: Induction of apoptosis in HEL cells assessed as early apoptotic cells at 5 umol/L after 48 hrs by annexin V-FITC/propidium iodide staining based flow cytometry (reference value: 2.6 to 4.2%); format: functional, Homo sapiens
[23] = test system: HEL; experiment: Cell cycle arrest in HEL cells assessed as increase in G1 phase accumulation at 5 umol/L after 48 hrs by propidium iodide staining based flow cytometry; format: functional; conditions: Homo sapiens; outline: as §1
[24] = test system: PC-3; experiment: Induction of apoptosis in human PC3 cells assessed as early apoptotic cells at 5 umol/L after 48 hrs by annexin V-FITC/propidium iodide staining based flow cytometry (reference value: 4%); format: functional

COc1c(CC=C(C)C)cc(C(=O)/C=C/c2cccnc2)c(O)c1CC=C(C)C
Activity [1]: 13.8% | viability at 5 µM [2]: 44.9% | Activity [3]: 14.1% | Ratio [4]: 3 - 4 | Activity [5]: Active | Activity [6]: Dose-dependent effect | IC50 ([6]; MDA-MB-231, 48 h): 3140 nM | Activity [7]: Active | Activity [8]: Active | Activity [9]: Active | Activity [10]: Dose-dependent effect | IC50 ([10]; K562, 48 h): 2640 nM | Activity [11]: Active | Activity [12]: Active | Ratio [13]: 3 - 4 | inhibition of growth at 5 µM [14]: 91.7% | inhibition of growth at 5 µM [15]: 83.4% | Activity [16]: Dose-dependent effect | IC50 ([16]; PC-3, 48 h): 2920 nM | Activity [17]: Active | viability at 5 µM [18]: 35.2% | Activity [19]: inactive | Activity [20]: 14.6% | Activity [21]: Active | Activity [22]: 5.6% | Activity [23]: Active | Activity [24]: 1.8%
